Screening data from PubChem.
hERG protect = hERG (human) protection from proarrhythmic block; Q12809; CHO-hERG, FluxOR thallium flux, dofetilide IC70 present; activation (rescue from dofetilide block), less the hit threshold, % at 10 µM; 0.51% of 310,000 active; AID 1511;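 active = activation above the mean of controls blocked by dofetilide plus 5 SD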;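 also: thallium influx through hERG after potassium depolarization seen as dye fluorescence rise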
Kir21 inh = blocks the mouse Kir2.1 inward-rectifier potassium channel; HEK293-Kir2.1, FluxOR thallium flux fluorescence; stronger effect = lower value; 0.85% of 310,000 active; P35561; B-score at 10 µM; AID 1672;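 active = fluorescence ratio B-score at or below minus 3 SD of library scores, with starting-brightness B-score within 2 SD, cut at about -4.2 in these data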;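 also: channel flux triggered by added potassium and thallium sulfate stimulus; B-score of peak minus minimum fluorescence over baseline after thallium stimulus; more negative B-score means stronger Kir2.1 block with less thallium influx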
KCNK3 inh = human KCNK3 channel inhibition, primary screen; O14649; CHO-KCNK3 thallium flux, FluxOR fluorescence; stronger effect = lower value; B-score at 10 µM; 0.84% of 340,000 active; AID 602410;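 active = B-score under library mean minus 4 SD, starting fluorescence ratio at most library mean plus 5 SD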;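 also: more negative B-score means stronger inhibition of thallium flux through KCNK3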
Target sequence (O14649 whole entry, looked up): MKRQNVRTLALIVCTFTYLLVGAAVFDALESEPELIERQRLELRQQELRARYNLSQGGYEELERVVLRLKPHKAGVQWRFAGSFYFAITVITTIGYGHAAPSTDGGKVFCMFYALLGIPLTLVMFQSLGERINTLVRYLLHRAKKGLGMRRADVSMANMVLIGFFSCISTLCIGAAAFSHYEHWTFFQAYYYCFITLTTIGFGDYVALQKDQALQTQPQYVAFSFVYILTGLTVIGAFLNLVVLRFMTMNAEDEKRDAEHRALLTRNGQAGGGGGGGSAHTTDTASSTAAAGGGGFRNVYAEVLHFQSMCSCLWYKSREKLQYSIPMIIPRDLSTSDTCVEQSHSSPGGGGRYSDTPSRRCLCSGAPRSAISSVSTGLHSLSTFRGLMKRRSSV
KCNQ1 act = human KCNQ1 channel potentiation or activation | AID 2648 | 0.35% of 310,000 active | B-score at 10 µM | P51787 | CHO-K1 KCNQ1, thallium flux FluxOR fluorescence; stronger effect = higher value;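 active = fluorescence ratio B-score, a plate-corrected score, at least three library SD, with initial intensity B-score within 5 SD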
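Doses: Single concentration per compound, DMSO matched to controls | Test system: KCNQ1-transfected CHO-K1 cells | Timing: 90 min dye loading and 20 min compound exposure, both at room temperature | Measured by: Kinetic FluxOR thallium fluorescence, 10-s 1-Hz baseline, 110-s post-stimulus read | Medium: Assay buffer with matched DMSO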
KCNQ1 inh = inhibitors of human KCNQ1 potassium channel; 1.3% of 310,000 active; CHO-K1 KCNQ1, FluxOR thallium flux fluorescence; stronger effect = higher value; B-score at 10 µM; P51787;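 active = compounds whose thallium flux B-score, printed positive for inhibition, exceeds three library SD while starting fluorescence stays within three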;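 also: channel opened by potassium depolarization with thallium stimulus after 20 min compound exposure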
KCNK9 inh = inhibitors of human KCNK9 two-pore domain potassium channel; B-score at 10 µM; 1.2% of 310,000 active; AID 488922; Q9NPC2; HEK293 KCNK9, FluxOR thallium flux fluorescence; stronger effect = lower value;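 active = ratio B-score over 3 SD below the library mean, with starting fluorescence within 5 SD of its mean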;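 also: negative B-score means less thallium flux so channel inhibition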
Target sequence (Q9NPC2 whole entry, looked up, the tested form may be a part): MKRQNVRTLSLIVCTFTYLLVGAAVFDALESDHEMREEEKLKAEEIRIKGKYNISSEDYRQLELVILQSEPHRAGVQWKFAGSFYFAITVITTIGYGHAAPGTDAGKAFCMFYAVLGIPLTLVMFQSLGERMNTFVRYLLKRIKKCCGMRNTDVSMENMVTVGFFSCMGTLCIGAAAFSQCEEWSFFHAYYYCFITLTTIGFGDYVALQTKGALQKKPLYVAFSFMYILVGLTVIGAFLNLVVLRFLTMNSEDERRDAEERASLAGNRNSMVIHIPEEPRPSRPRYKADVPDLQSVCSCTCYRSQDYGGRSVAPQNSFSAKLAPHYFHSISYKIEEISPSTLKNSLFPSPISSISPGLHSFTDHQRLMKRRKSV
KCNQ1 block val = human KCNQ1 channel inhibition, validation assay; shares compounds with KCNQ1 inh; KCNQ1 cell line, FluxOR thallium flux fluorescence; inhibition, % at 10 µM; 93% of 1,600 active;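 active = primary screen active, with duplicate mean exceeding buffer control mean plus 3 SD of buffer wells, cut at about 28% in these data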
CHO KCNQ1 ctr = activity in parental CHO cells lacking KCNQ1 | parental CHO-K1, FluxOR thallium flux fluorescence ratio; stronger effect = lower value; zero means no signal rise above baseline | shares compounds with KCNQ1 inh | 21% of 1,600 active | fluorescence ratio (Tl flux) at 10 µM;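 active = mean of duplicate thallium-flux fluorescence ratios in parental host cells more than 5 SD below the buffer control mean, cut at about 0.38 in these data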;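 also: ratio is peak minus minimum fluorescence divided by baseline fluorescence; actives read low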
KCNQ1 APC inh = confirmation of human KCNQ1 potassium channel inhibitors by electrophysiology; shares compounds with KCNQ1 inh; KCNQ1-CHO cells, automated patch clamp current; calls only at 10 µM; 20% of 490 active;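 active = KCNQ1 current drop exceeding 3 SD of negative control wells, seen in both duplicate runs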;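 also: steady state current during a 2 s step from -80 to +40 mV; negative values mean current inhibition and positive values mean potentiation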
KCNQ2 inh = KCNQ1 inhibitor that also blocks rat KCNQ2 channel. 71% of 1,600 active. inhibition, % at 10 µM. KCNQ2 cells, FluxOR thallium flux fluorescence. AID 651746. shares compounds with KCNQ1 inh;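 active = mean percent inhibition of the KCNQ2 thallium signal more than 5 SD above the buffer-only control wells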;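 also: KCNQ2 expressed in CHO cells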
KCNQ1 KCNE1 spec = KCNQ1 inhibitor that also blocks human KCNQ1/KCNE1 channel; inhibition, % at 10 µM; shares compounds with KCNQ1 inh; 77% of 1,600 active; KCNQ1/KCNE1 cells, FluxOR thallium flux fluorescence;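 active = mean percent inhibition of duplicate wells above the buffer-only control mean plus 3 SD of those controls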
A number is an active result; – = inactive; · = no result given; + = active, no number. An excerpt weighted towards active compounds, which were near 3.7% of everything screened.

SMILES	hERG protect	Kir21 inh	KCNK3 inh	KCNQ1 act	KCNQ1 inh	KCNK9 inh	KCNQ1 block val	CHO KCNQ1 ctr	KCNQ2 inh	KCNQ1 KCNE1 spec	others
CN(CC(=O)Nc1ccc(S(=O)(=O)N2CCOCC2)cc1)Cc1ccc(F)cc1	·	·	–	·	·	·	·	·	·	·
O=C(c1ccc2c(c1)OCO2)C1CCCN(Cc2cccc(C(F)(F)F)c2)C1 (centres undefined)	–	–	–	–	7	–	88	–	96%	97%	KCNQ1 APC inh=–
CCOC(=O)c1ccc(N2CCN(c3ccccc3F)CC2)c(NC(=O)Nc2ccccc2)c1	–	–	–	–	6	–	118.5	0.362	118.3%	138.0%
CCOc1ccc(C(C)=O)cc1COC(=O)CNC(=O)C12CC3CC(CC(C3)C1)C2	·	·	–	·	·	·	·	·	·	·
Clc1ccc(Cl)c2sc(N3CCOCC3)nc12	–	–	–	–	8	–	26	–	–	–
CC(NC(=O)Nc1ccc(Br)cc1)C(C)(C)C (centres undefined)	–	–	–	–	8	–	60.0	–	69.0%	66.0%
COc1ccc(OC)c(NC(=O)c2nnn(CC(=O)Nc3ccc4c(c3)OCO4)c2N)c1	–	–	–	–	–	–	·	·	·	·
Cc1ccc(-n2c(-c3ccc(Br)cc3)c[n+]3c2CCc2ccc4cccnc4c2-3)cc1	–	-14	-11	–	19	–	136	0.32	120%	184%
Cc1cc(C)nc(NC(=NCCc2c[nH]c3ccccc23)NC(=O)Nc2ccc(Cl)cc2)n1	–	–	–	–	6	–	47.5	–	88.3%	89.5%
CCOC(=O)N1CCN(C(=O)c2ccc3c(=O)n(Cc4ccc(Cl)cc4)c(=S)[nH]c3c2)CC1	–	–	–	–	–	–	·	·	·	·
CCc1ccc(NC(=O)C(C)Sc2nc(-c3ccco3)c(C#N)c(=O)[nH]2)cc1 (centres undefined)	–	–	–	–	–	–	·	·	·	·
O=S(=O)(CCc1ccncc1)c1ccc(Cl)cc1	–	–	–	–	–	–	·	·	·	·
O=C(/C=C/c1ccccc1Cl)N(Cc1ccccc1)C1CCS(=O)(=O)C1 (centres undefined)	–	–	–	–	–	–	·	·	·	·
CC(C)c1ccc(NC(=O)c2cc(S(=O)(=O)NCC3COc4ccccc4O3)ccc2F)cc1 (centres undefined)	–	–	–	–	7	–	95.0	–	116.3%	159.0%	KCNQ1 APC inh=–
Cc1ccc(CNC(=S)NC2CCC(C(C)(C)C)CC2)cc1 (centres undefined)	–	–	–	–	13	–	108.5	–	83.7%	80.0%	KCNQ1 APC inh=–
COc1cccc(C2=NN(C(=O)c3ccco3)C(O)(C(F)(F)F)C2)c1 (centres undefined)	–	–	–	–	–	–	·	·	·	·
CCOc1ccc(-c2c(=O)n(OCC)c3ccccc3[n+]2[O-])cc1	–	–	–	–	–	–	·	·	·	·
COC(=O)c1ccccc1NC(=O)c1ccc(F)cc1	–	–	–	–	–	–	·	·	·	·
COC(=O)Cc1csc(Nc2ccccc2)n1	–	–	–	–	–	–	·	·	·	·
N#Cc1ccc(NC(=O)Nc2cccc(C#N)c2)cc1	–	–	–	–	7	–	49.0	–	–	–
COCCNC(=O)CN1C(=O)NC2(CCCc3ccccc32)C1=O (centres undefined)	–	–	–	–	–	–	·	·	·	·
O=C(COC(=O)c1ccc(NC(=O)C2CC=CCC2C(=O)O)cc1)c1ccccc1 (centres undefined)	–	–	–	–	–	–	·	·	·	·
CC(C)(C)CN1CCN(Cc2cccnc2)CC1CCO (centres undefined)	–	–	–	–	–	–	·	·	·	·
CC1CCCCC12NC(=O)N(CC(=O)OCC(=O)NC(=O)c1ccccc1)C2=O (centres undefined)	·	·	–	·	·	·	·	·	·	·
Cc1ccccc1CCN1CCCC(CN(C)CC(C)(C)C)C1 (centres undefined)	–	–	–	–	–	–	·	·	·	·
SMILES	hERG protect	Kir21 inh	KCNK3 inh	KCNQ1 act	KCNQ1 inh	KCNK9 inh	KCNQ1 block val	CHO KCNQ1 ctr	KCNQ2 inh	KCNQ1 KCNE1 spec	others
Cc1ccccc1NC(=O)c1cc2ccccc2o1	–	–	–	–	–	–	·	·	·	·
CC(=O)NC12CC3CC(C1)CC(C(=O)Nc1nc4ccc(F)cc4s1)(C3)C2	–	–	–	–	7	–	92.5	–	65.3%	85.0%	KCNQ1 APC inh=+
O=C1CCN(Cc2ccccc2)CCN1CCOc1ccccc1	–	–	–	–	6	–	–	–	–	–
CCOCCCNC(=O)CSc1nc2nc(C)c(Cc3ccccc3)c(C)n2n1	–	–	–	–	–	–	·	·	·	·
CC1(C)CC(=O)c2c(O)cc(OCC(=O)Nc3ccc(S(N)(=O)=O)cc3)cc2O1	–	–	–	–	–	–	·	·	·	·
O=C(Cc1ccccc1)NC1CCN(C(=O)c2ccc([N+](=O)[O-])cc2)CC1	–	–	–	–	–	–	·	·	·	·
O=S(=O)(Nc1ccc2c(c1)OCO2)c1ccc(Cl)cc1F	·	·	–	·	·	·	·	·	·	·
Cn1ncc(Br)c1NC(=O)Nc1ccc(OC(F)(F)F)cc1	–	–	–	–	8	–	79	–	132%	–
COC(=O)c1ccc(NC(=O)c2ccc(NC(=O)c3ccco3)cc2)cc1	–	–	–	–	6	–	–	–	–	55%
Cc1cc(NC2CCCCC2)nc(NCc2ccccc2)n1	–	-13	–	–	14	–	182	0.32	120%	168%
CCCC(C)C(=O)Nc1ccccc1C(=O)OCC (centres undefined)	–	–	–	–	–	–	·	·	·	·
O=C(NC(=S)Nc1nc(-c2ccc(Br)cc2)cs1)c1cccnc1	–	–	–	–	–	–	·	·	·	·
COc1ccc(C(NC(=O)C2CCCCC2)c2c(O)ccc3ccccc23)cc1 (centres undefined)	–	–	–	–	7	–	82	–	89%	92%
COc1ccc(NS(=O)(=O)c2ccc(-c3cnc(C4CC4)o3)cc2)cc1OC	–	–	–	–	8	–	86	–	83%	–
CC(=O)c1c(C)n(CC(=O)NCc2ccco2)c2ccccc12	–	–	–	–	10	–	33	–	–	50%
FC(F)(F)c1cccc(-c2nc3nc(Cl)c(Cl)nc3[nH]2)c1	–	–	–	–	8	–	52	–	–	–
COc1ccc(CN2C(=NC(=O)C3CCCCC3)SC3CS(=O)(=O)CC32)cc1 (centres undefined)	–	–	–	–	–	–	·	·	·	·
